pIC50: −log10 of the molar value. Calls of active or inactive are those of the source. No cut-off for these calls is given here.
Columns and labels:
[1] = target: T1, Histone-lysine N-methyltransferase EHMT2 (Homo sapiens) (UniProt Q96KQ7); experiment: Inhibition of G9a-mediated methylation of histone H3 at 100 uM after 90 mins by scintillation counting in presence of S-adenosyl-l-[methyl-3H]methionine
T1 sequence (whole entry): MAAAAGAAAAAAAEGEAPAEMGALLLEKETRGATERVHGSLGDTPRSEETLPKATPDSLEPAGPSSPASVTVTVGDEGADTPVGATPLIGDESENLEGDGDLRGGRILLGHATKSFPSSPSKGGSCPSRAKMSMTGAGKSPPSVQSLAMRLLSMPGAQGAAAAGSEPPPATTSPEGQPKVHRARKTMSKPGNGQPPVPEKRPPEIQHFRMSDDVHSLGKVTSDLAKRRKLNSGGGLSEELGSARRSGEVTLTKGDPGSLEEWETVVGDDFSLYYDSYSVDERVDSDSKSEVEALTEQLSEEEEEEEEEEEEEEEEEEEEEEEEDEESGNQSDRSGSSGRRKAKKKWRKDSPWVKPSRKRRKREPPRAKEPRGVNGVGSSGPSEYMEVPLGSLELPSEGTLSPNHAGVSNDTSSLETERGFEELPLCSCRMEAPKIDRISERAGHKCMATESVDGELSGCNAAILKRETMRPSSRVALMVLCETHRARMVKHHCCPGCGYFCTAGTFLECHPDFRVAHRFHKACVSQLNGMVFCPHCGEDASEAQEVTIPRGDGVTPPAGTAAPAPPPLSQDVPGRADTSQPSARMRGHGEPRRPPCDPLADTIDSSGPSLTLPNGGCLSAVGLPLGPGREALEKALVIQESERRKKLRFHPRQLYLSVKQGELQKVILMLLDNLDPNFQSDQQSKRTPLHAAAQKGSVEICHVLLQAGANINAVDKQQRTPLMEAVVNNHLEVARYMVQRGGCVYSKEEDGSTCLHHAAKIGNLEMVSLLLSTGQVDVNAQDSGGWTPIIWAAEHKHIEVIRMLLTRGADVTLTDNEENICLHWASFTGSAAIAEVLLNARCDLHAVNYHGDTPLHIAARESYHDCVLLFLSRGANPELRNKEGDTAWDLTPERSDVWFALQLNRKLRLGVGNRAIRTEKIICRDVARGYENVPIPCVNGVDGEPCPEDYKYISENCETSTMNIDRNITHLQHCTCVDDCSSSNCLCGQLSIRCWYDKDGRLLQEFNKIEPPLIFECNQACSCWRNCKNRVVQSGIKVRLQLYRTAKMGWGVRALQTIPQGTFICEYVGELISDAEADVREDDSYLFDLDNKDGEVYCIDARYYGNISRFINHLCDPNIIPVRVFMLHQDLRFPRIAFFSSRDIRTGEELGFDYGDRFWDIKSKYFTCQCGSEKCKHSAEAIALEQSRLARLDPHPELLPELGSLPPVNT
Procedure, shortened: (§1)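 Compound at 100 μM with 0.1–0.2 μM recombinant enzyme and 0.5–1.5 μM substrate in PBS pH 7.4 containing [³H]AdoMet. Incubated 30 °C for 90 min, then SDS-PAGE, PVDF transfer and overnight film fluorography. Ponceau-stained substrate bands cut out and dpm counted by liquid scintillation.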

[2] = target: Histone-lysine N-methyltransferase, H3 lysine-79 specific (Homo sapiens) (UniProt Q8TEK3); experiment: Inhibition of DOTL1-mediated methylation of nucleosome at 100 uM after 90 mins by scintillation counting in presence of S-adenosyl-l-[methyl-3H]methionine; procedure, shortened: as §1
Histone-lysine N-methyltransferase, H3 lysine-79 specific (Homo sapiens), sequence (Q8TEK3 whole entry, looked up): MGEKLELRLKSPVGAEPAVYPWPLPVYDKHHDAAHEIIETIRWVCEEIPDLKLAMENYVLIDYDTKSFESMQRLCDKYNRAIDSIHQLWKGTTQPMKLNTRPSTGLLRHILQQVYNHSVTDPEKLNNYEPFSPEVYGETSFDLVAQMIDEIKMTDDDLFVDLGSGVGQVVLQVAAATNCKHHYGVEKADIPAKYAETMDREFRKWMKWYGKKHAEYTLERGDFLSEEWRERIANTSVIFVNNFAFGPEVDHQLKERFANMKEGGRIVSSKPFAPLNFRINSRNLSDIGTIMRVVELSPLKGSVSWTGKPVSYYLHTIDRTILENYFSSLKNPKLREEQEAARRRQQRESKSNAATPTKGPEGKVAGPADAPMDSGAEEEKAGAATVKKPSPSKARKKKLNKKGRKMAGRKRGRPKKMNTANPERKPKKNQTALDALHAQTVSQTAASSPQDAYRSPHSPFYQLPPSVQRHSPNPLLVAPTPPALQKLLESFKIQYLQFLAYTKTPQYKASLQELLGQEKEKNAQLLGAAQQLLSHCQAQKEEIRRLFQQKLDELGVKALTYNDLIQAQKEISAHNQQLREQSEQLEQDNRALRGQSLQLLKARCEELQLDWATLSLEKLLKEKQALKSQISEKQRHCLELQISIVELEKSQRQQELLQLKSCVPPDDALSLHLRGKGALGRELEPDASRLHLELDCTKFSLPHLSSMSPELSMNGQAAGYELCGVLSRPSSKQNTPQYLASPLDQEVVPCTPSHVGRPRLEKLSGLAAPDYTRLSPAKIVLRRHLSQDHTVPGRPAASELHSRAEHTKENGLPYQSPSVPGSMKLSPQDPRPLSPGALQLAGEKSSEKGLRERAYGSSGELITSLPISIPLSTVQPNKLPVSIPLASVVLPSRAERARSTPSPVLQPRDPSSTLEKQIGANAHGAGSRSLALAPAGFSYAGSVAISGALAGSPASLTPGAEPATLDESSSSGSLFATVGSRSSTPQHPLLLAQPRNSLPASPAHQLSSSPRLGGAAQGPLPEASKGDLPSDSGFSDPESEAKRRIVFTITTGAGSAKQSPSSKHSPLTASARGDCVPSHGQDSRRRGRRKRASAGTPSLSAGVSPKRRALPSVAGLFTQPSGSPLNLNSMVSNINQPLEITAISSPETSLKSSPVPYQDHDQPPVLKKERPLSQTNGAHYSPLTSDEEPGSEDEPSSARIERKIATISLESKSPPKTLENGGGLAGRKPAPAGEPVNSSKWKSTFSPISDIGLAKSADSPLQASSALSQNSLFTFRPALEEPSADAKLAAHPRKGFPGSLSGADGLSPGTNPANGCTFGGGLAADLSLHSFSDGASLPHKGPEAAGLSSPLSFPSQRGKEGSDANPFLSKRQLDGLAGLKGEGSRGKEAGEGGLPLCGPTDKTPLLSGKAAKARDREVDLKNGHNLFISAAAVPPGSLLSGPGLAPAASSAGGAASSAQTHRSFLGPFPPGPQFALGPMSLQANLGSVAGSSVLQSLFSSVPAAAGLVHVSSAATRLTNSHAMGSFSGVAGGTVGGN

[3] = target: T2, Histone-arginine methyltransferase CARM1 (Homo sapiens) (UniProt Q86X55); experiment: Inhibition of CARM1-mediated methylation of SMB at 100 uM after 90 mins by scintillation counting in presence of S-adenosyl-l-[methyl-3H]methionine; procedure, shortened: as §1
T2 sequence (whole entry): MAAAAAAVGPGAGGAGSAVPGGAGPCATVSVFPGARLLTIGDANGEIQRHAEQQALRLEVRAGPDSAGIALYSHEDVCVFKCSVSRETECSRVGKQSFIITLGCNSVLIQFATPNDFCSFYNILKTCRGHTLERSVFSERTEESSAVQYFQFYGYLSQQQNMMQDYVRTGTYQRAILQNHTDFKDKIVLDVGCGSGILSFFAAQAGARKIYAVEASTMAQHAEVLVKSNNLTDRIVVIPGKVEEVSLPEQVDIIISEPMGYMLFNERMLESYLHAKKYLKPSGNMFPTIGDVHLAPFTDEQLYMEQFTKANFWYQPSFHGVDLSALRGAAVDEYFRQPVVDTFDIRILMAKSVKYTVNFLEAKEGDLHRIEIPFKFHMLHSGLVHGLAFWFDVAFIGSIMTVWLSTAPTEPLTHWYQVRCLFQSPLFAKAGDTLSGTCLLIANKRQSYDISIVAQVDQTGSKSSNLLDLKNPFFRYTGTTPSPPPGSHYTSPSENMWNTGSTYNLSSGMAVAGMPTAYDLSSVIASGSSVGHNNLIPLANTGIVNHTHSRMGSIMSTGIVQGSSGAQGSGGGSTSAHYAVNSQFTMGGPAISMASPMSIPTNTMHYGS

[4] = target: T2, Histone-arginine methyltransferase CARM1 (Homo sapiens); experiment: Inhibition of CARM1-mediated methylation of PABP1 at 100 uM after 90 mins by scintillation counting in presence of S-adenosyl-l-[methyl-3H]methionine; procedure, shortened: as §1
[5] = target: T3, Histone-lysine N-methyltransferase SUV39H1 (Homo sapiens) (UniProt O43463); experiment: Inhibition of Suv39H1-mediated methylation of histone H3 at 100 uM after 90 mins by scintillation counting in presence of S-adenosyl-l-[methyl-3H]methionine
T3 sequence (whole entry): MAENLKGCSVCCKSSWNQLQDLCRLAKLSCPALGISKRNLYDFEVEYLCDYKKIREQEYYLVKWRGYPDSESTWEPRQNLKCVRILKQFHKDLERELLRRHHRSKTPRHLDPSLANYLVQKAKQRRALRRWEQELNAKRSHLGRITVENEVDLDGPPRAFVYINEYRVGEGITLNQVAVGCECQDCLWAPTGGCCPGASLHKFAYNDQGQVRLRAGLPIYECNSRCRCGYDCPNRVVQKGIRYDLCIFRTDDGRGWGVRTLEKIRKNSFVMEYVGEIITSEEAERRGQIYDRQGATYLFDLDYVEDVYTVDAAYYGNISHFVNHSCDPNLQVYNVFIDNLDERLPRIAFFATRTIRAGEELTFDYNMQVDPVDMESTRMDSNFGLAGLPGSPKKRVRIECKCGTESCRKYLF

[6] = target: T2, Histone-arginine methyltransferase CARM1 (Homo sapiens); experiment: Inhibition of CARM1-mediated methylation of histone H3 at 100 uM after 90 mins by scintillation counting in presence of S-adenosyl-l-[methyl-3H]methionine; procedure, shortened: as §1
[7] = target: T4, Histone-arginine methyltransferase CARM1 (Homo sapiens, UniProt Q86X55); experiment: Inhibition of CARM1-mediated methylation of PABP1 after 90 mins by scintillation counting in presence of S-adenosyl-l-[methyl-3H]methionine
T4 sequence (Q86X55 whole entry): T2 sequence (whole entry)

In the case of `O=C1/C(=C/c2ccc(O)c(Br)c2)CN(Cc2cccc(Cl)c2)C/C1=C\c1ccc(O)c(Br)c1`, the inhibition [1] was “inactive”, the inhibition [2] was “inactive” and the inhibition [3] was “Active”. The inhibition [4] was “Active”, the inhibition [5] was “inactive” and the inhibition [6] was “Active”. It also gave a pIC50 [7] of 5.09.
`O=C1/C(=C/c2ccc(O)c(Br)c2)CN(Cc2ccccc2)C/C1=C\c1ccc(O)c(Br)c1` was tested, and the inhibition [1] was “inactive”, the inhibition [2] was “inactive” and the inhibition [3] was “Active”. The inhibition [4] was “Active”, the inhibition [5] was “inactive” and the inhibition [6] was “Active”. The pIC50 [7] was 5.07.
In the case of `O=C1/C(=C/c2ccc(O)c(Br)c2)CN(CC(=O)c2ccccc2)C/C1=C\c1ccc(O)c(Br)c1`, the inhibition [1] was “inactive”, the inhibition [2] was “inactive” and the inhibition [3] was “Active”. For the same molecule, the inhibition [4] was “Active”, the inhibition [5] was “inactive” and the inhibition [6] was “Active”. For the same molecule, the pIC50 [7] was 4.84.
